Measurements published in ChEMBL document CHEMBL4130514, “Sporothriolide-Related Compounds from the Fungus Hypoxylon monticulosum CLL-205 Isolated from a Sphaerocladina Sponge from the Tahiti Coast” (J Nat Prod, 2017).
Calls of active or inactive are those of the source. The calls are words filed in the database; no cut-off is given here.

Legend:
HCT-116 = test: Antiproliferative activity against human HCT116 cells after 72 hrs by MTT assay; type: functional, cell-based; conditions: for IC50: HCT-116, 72 h
Summary of the method: (§1)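 Tetrazolium colorimetric proliferation assay in HCT-116 (colon carcinoma), PC-3 (prostate) and MCF-7 (breast) cells grown in DMEM with 10% fetal calf serum plus penicillin, streptomycin and fungizone. After 24 h growth, cells were treated with compounds from 100 μM to 10 nM, given in DMSO at 1% to 3% final. MTS was added at 72 h and absorbance was read at 490 nm against untreated cells. IC50 was determined from separate duplicate experiments.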

Bacillus subtilis = test: Antibacterial activity against Bacillus subtilis; type: functional, organism-based
Escherichia coli = test: Antibacterial activity against Escherichia coli; type: functional, organism-based
Micrococcus luteus = test: Antibacterial activity against Micrococcus luteus; type: functional, organism-based
MCF7 = test: Antiproliferative activity against human MCF7 cells after 72 hrs by MTT assay; type: functional, cell-based; summary of the method: as §1
PC-3 = test: Antiproliferative activity against human PC3 cells after 72 hrs by MTT assay; type: functional, cell-based; summary of the method: as §1
[1] = Inhibition of hyaluronidase (unknown origin); design: species or system Homo sapiens

| Compound | IC50 (HCT-116) | Activity (Bacillus subtilis) | Activity (Escherichia coli) | Activity (Micrococcus luteus) | IC50 (MCF7; MCF7, 72 h) | IC50 (PC-3; PC-3, 72 h) | IC50 [1] | Activity (HCT-116) | Activity (MCF7) | Activity (PC-3) |
| --- | --- | --- | --- | --- | --- | --- | --- | --- | --- | --- |
| C=C(C(=O)O)[C@H]1C[C@@H](CCCCCC)OC1=O | 18 µM | inactive | inactive | inactive | – | – | – | – | – | – |
| C=C1C(=O)O[C@@H]2[C@H]1C(=O)O[C@@H]2CCCCCC | 7.1 µM | inactive | inactive | inactive | 4 µM | 6.4 µM | – | – | – | – |
| CC1(C)[C@@H](O[C@H]2O[C@H](C(=O)O)[C@@H](O)[C@H](O)[C@H]2O[C@@H]2O[C@H](C(=O)O)[C@@H](O)[C@H](O)[C@H]2O)CC[C@]2(C)[C@H]3C(=O)C=C4[C@@H]5C[C@@](C)(C(=O)O)CC[C@]5(C)CC[C@@]4(C)[C@]3(C)CC[C@@H]12 [GLYCYRRHIZIN] | – | – | – | – | – | – | 320 µM | – | – | – |
| CCCCCC[C@H]1OC(=O)[C@@H]2[C@H]1OC(=O)[C@]21CCC=C[C@H]1/C=C/[C@@H]1O[C@H](C)C[C@@H]1O | – | inactive | inactive | inactive | – | – | 300 µM | inactive | inactive | inactive |
